UPR CHOP act: activators of apoptotic arm of unfolded protein response (CHOP); CHO-CHOP luciferase reporter, UPR activation, luminescence; percent of tunicamycin response over DMSO baseline; activation, % at 10 µM; actives 0.34% (n = 330,000); AID 449763;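 active = at 10 µM dose, activation of 40% or more, normalized to positive control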
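Dosing – one dose, 10 µM in 0.5% DMSO · System – CHO-CHOP cells, stable luciferase reporter of PERK-eIF2a-CHOP signalling · Input – 500 cells/well · Control set – tunicamycin 10 µg/mL final as positive, DMSO-only wells as negative · Timing – 6 h compound treatment, 37 °C · Measure – % activation vs tunicamycin · Technique – luminescence read with Steady-Glo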
Tb MetRS inh: blocks T. brucei methionyl-tRNA synthetase activity | AID 624268 | inhibition, % at 11.9 µM | actives 0.4% (n = 360,000) | purified T. brucei MetRS, ATP depletion, Kinase-Glo luminescence;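 active = inhibition above a per-plate cutoff of the control wells' mean inhibition plus 3 SD, cut at about 5.5% in these data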
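System: purified T. brucei MetRS enzyme / Detection: Kinase-Glo luciferase luminescence reporting remaining unconsumed ATP / Medium: HEPES buffer with MgCl2, KCl, DTT, spermine, BSA, pyrophosphatase / Replication: singlicate, one well per compound / Evaluation: percent inhibition relative to median high and low control wells / Schedule: 2 h aminoacylation at 25 °C after 15 min preincubation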
XBP1 UPR activ: adaptive UPR (XBP1) activation; CHO-XBP1 luciferase reporter, IRE1-XBP1 UPR activation, luminescence; percent of tunicamycin response, DMSO as zero; activation, % at 20 µM; actives 0.33% (n = 330,000); AID 463104;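 active = versus positive control, 20 µM dose yields 30% or more activation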
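Material: CHO cell line with stable XBP1 luciferase reporter; buffer or medium: F12 medium containing 10% fetal bovine serum; compound: single point, 20 µM final compound, 1% DMSO; incubation: 6 h treatment, 37 °C; measured by: glow luminescence from Steady-Glo reagent; evaluation: activation, % of tunicamycin; control set: tunicamycin high, DMSO low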
V-ATPase pHluor: regulators of yeast V-ATPase proton transport; S. cerevisiae, pHLuorin cytosolic pH fluorescence; response, % at 10 µM; actives 0.37% (n = 350,000); in the data active = response mostly above about 7.3%, no sharp cut-off; inactive = mostly below about 5.4%; note: actives read high
CHOP inhibitor: inhibitors of CHOP induction in ER stress response; AID 2732; CHO-K1 CHOP-promoter luciferase, tunicamycin-induced, 15-18 h; inhibition, % at 10 µM; actives 3.8% (n = 220,000);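 active = compounds that reduced the stress-induced luciferase reporter signal by more than about 70% of percent inhibition, limit read from the data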
TbMetRS confirm: Trypanosoma brucei MetRS inhibition confirmed. shares compounds with Tb MetRS inh. T. brucei MetRS enzyme, luminescence (ATP depletion). inhibition, % at 11.9 µM. actives 93% (n = 1,400); in the data active = inhibition above about 7%
Jurkat cytotox: Jurkat T cell cytotoxicity for MetRS hits | shares compounds with Tb MetRS inh | Jurkat cells viability, ATP luminescence | inhibition, % at 8.3 µM | actives 12% (n = 1,400) | AID 624413; in the data active = inhibition above about 15%
TbMetRS FP orth: T. brucei MetRS inhibition, orthogonal assay. actives 44% (n = 1,400). purified T. brucei MetRS, fluorescence polarization. shares compounds with Tb MetRS inh. AID 651607. inhibition, % at 11.9 µM; in the data active = inhibition above about 17%
Hits are given with their value; i = inactive; nt = not tested or not shown; ! = a repeat was not active. This excerpt belongs to a sample that is enriched for hits.

SMILES	UPR CHOP act	Tb MetRS inh	XBP1 UPR activ	V-ATPase pHluor	CHOP inhibitor	TbMetRS confirm	Jurkat cytotox	TbMetRS FP orth
O=C(Cc1ccsc1)NNC(=O)c1ccccc1O	i	i	i	i	nt	nt	nt	nt
N/N=C(/Cc1nc2ccccc2[nH]1)c1ccc([N+](=O)[O-])cc1	i	6.0	i	i	i	88	i	66
Nc1nnc(CC(=O)N/N=C/c2ccc(-c3ccc(F)cc3)o2)s1	i	6.4	i	i	i	i	i	i
Cc1ccc2[nH]c(O)c(N=Nc3ccccc3[N+](=O)[O-])c2c1	nt	i	nt	i	nt	nt	nt	nt
COc1ccc(S(=O)(=O)NC(=O)C2(C)CCN2C(=O)C2CC2)cc1 (stereo not drawn)	nt	10.5	nt	nt	nt	5.8	i	i
O=C(NCc1cc(Cl)cc(Cl)c1)c1ccc2sc([C@H]3C[C@H](O)[C@@H](CO)O3)nc2c1	nt	27	nt	nt	nt	69	i	39
C=CCNc1ncnc2c1[nH]c1ccc(C)cc12	i	11	i	i	i	22	i	i
Clc1ccc(Cn2ncc3c(N4CCN(c5ccccc5)CC4)ncnc32)cc1	nt	i	nt	nt	nt	nt	nt	nt
CC(=O)CSc1nnc(-c2ccc3c(c2)OCO3)o1	i	i	i	i	i	nt	nt	nt
CNC(=O)[C@H]1O[C@@H](n2cnc3c(NCc4cccc(I)c4)ncnc32)C(O)[C@H]1O (stereo partly drawn)	nt	nt	nt	nt	i	nt	nt	nt
c1ccc2[nH]c(CSc3nc4ccccc4s3)nc2c1	i	8.1	i	i	i	20	i	i
COc1cccc(C2CC(c3ccc(Cl)cc3Cl)Nc3nc(N)nn32)c1 (stereo not drawn)	i	8.3	i	i	i	13	i	i
Cc1nn(CC(=O)NCCc2ccc(Cl)cc2Cl)c(C)c1[N+](=O)[O-]	i	16	i	i	i	33	i	i
O=C(Nc1ccc(F)cc1)C(c1ccccc1)N1CCN(c2ccncc2)CC1 (stereo not drawn)	nt	i	nt	nt	nt	nt	nt	nt
C=CCc1cccc(CNc2cnc3ccccc3c2)c1O	i	6.0	i	i	nt	12	31	i
C[C@H](CO)N1C[C@H](C)[C@@H](CN(C)C(=O)Nc2ccc(C(F)(F)F)cc2)Oc2ccc(NC(=O)Nc3ccccc3)cc2C1=O	i	6.1	i	i	nt	18.3	i	i
CCC(=O)NC1=C(NC(C)c2ccccc2)C(=O)c2ccccc2C1=O (stereo not drawn)	i	i	i	i	i	nt	nt	nt
CCO[C@@H]1OC(C(=O)NCc2nc3ccccc3[nH]2)=C[C@H](c2csc3ccccc23)[C@H]1CCCO	i	86	i	i	i	93	i	97
O=S(=O)(Nc1nccs1)c1ccc(NCc2cc(Br)cc(Br)c2O)cc1	i	35.5	i	i	i	67.7	i	24.1
O=C(NCc1ccccc1Cl)c1csc([C@@H]2C[C@H](O)[C@@H](CO)O2)n1	nt	i	nt	nt	nt	nt	nt	nt
COc1ccccc1NS(=O)(=O)c1cccc(C(=O)N/N=C(\C)c2cccnc2)c1	i	i	i	i	nt	nt	nt	nt
O=C(CSc1nnc(Cc2cccs2)n1Cc1ccco1)Nc1cccc(Cl)c1	i	i	i	i	i	nt	nt	nt
Cn1c(NCc2ccccc2)nc2cc(-c3ccccc3)sc2c1=O	nt	i	nt	nt	nt	nt	nt	nt
COc1ccc(C(=O)Nc2ccc(O)c3c(=O)cc(-c4cccc(Cl)c4)oc23)cc1	i	i	i	i	i	nt	nt	nt
COc1cc(C(=O)OCC(=O)Nc2ccccc2)cc2c1OCCO2	nt	i	nt	i	nt	nt	nt	nt
SMILES	UPR CHOP act	Tb MetRS inh	XBP1 UPR activ	V-ATPase pHluor	CHOP inhibitor	TbMetRS confirm	Jurkat cytotox	TbMetRS FP orth
NC(=S)Nc1cccc(-c2n[nH]c(=S)o2)c1	i	14	i	i	i	35	i	17
Cc1sc2ncn(CCC(=O)O)c(=O)c2c1C	i	i	i	i	i	nt	nt	nt
COc1cccc(N=C2SC(CC(=O)Nc3ccccc3)C(=O)N2Cc2ccccn2)c1 (stereo not drawn)	i	6.6	i	i	i	11	i	i
CC(C)(O)C#Cc1ccc(N2C(c3ccsc3)=Cc3ccc(F)cc3C2c2c[nH]c3ccccc23)cc1 (stereo not drawn)	nt	i	nt	nt	nt	nt	nt	nt
Cn1nnc(NCc2cc(Br)ccc2OCc2ccccc2F)n1	i	20.2	i	i	i	24.3	i	i
COc1ccc(CSCCNC(=S)Nc2ccccc2)cc1Cl	i	28	i	i	i	41	i	22
CN1C(=O)N(CC(=O)Nc2ccc3c(c2)OCO3)C(=O)C12CCCCC2	nt	i	nt	i	nt	nt	nt	nt
Fc1ccc2[nH]c3c(NCc4ccccc4)ncnc3c2c1	i	83.8	i	i	nt	92.1	29.9	81.7
CC(C)(C)c1nc2ccccc2c2nnc(SCC(=O)Nc3nc4ccccc4s3)n12	i	i	i	i	i	nt	nt	nt
CCc1cc(Cn2nc(-c3ccccc3)cc2C(=O)NCc2cccc(Br)c2)on1	i	53	i	i	nt	77	i	69
OCCCNc1ncnc2c1[nH]c1ccccc12	i	22.1	i	i	i	38.8	i	22.7
O=C(CCC(=O)Nc1ccccc1Cl)N/N=C/c1c[nH]c2ccccc12	i	8.0	i	i	i	15.6	i	i
c1ccc2c(c1)CCN(c1ncnc3c1[nH]c1ccccc13)C2	i	12.9	i	i	70.7	9.1	46.5	i
CCCCCCCC(=O)NNC(=O)c1c(O)c2ccccc2n(CCC)c1=O	i	i	i	i	i	nt	nt	nt
O=C(CSc1ncc(-c2ccccc2)[nH]1)Nc1cccc(O)c1	i	5.6	i	i	i	13.4	i	i
COc1ccc2[nH]c(=O)c(CN(C(=O)NC3CCCCC3)C3CCCCC3)cc2c1	i	7.0	i	i	i	37.2	17.7	i
CC(C)(C)CC(=O)Nc1nnc(SCC(=O)NC2CCCCC2)s1	i	i	i	i	nt	nt	nt	nt
Cc1ccc2[nH]c3c(NCCN4CCOCC4)ncnc3c2c1	i	11	i	i	i	22	i	i
C=C(C(=O)c1ccccc1)C(CC(=O)c1ccccc1)c1ccccc1 (stereo not drawn)	i	i	i	i	i	nt	nt	nt
Clc1ccc(CN2C3=NCCN3c3ccccc32)cc1Cl	i	7.4	i	i	i	12	16	i
CCNc1nc(NCC)n2c(SCC(=O)Nc3cccc(Cl)c3)nnc2n1	i	i	i	i	nt	nt	nt	nt
Cc1ccc2nc(CCc3nc4ccc(C)cc4[nH]3)[nH]c2c1	i	6.4	i	i	nt	11	i	i
Cc1ccc(C(=O)NCC(=O)OCC(=O)Nc2ccccc2[N+](=O)[O-])cc1	i	i	i	i	i	nt	nt	nt
